Laboratory results taken from ChEMBL document CHEMBL1126683, “Synthesis and antitumor activity of isodoxorubicin analogues” (J Med Chem, 1993).
In brackets after ≈: the same amount, converted by molar mass.

Legend:
[1] = system: A549; assay: Growth inhibition of A 549 cell line by MTT reduction for 3 days of incubation time; type: functional, cell-based; settings: Homo sapiens, A549, 72 h
Outline: (§1)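 Exponentially growing A549 or HT29 cells were seeded at 5×10^3/mL in RPMI and exposed to graded concentrations for 72 h (37 °C, 5% CO₂), in quadruplicate wells. MTT was added at 65 h, followed by a further 7–24 h incubation. Formazan was dissolved in DMSO and read at 492 nm. Results were expressed as extinction ratio to medium-only control, and IC50 was taken as 50% growth inhibition.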

[2] = system: HT-29; assay: Growth inhibition of HT 29 cell line by MTT reduction for 3 days of incubation time; type: functional, cell-based; settings: Homo sapiens, HT-29, 72 h; outline: as §1
[3] = system: L1210; assay: Growth inhibition of L1210 murine leukemia cells after 1 hr exposure in untreated control culture; type: functional, cell-based; settings: Mus musculus, L1210, 1 h
Outline: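 L1210 cells were exposed to graded concentrations for 1 h at 37 °C, washed twice in McCoy 5A, and plated at 5×10^2 cells/plate in an agar upper layer using a modified Hamburger–Salmon method. Plates were kept 5–7 days at 37 °C in 5% CO₂, 20% O₂, 95% humidity. Colonies >60 μm were counted as % of untreated control, and IC50 was read from dose–response curves.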

[4] = system: L1210; assay: Growth inhibition of L1210 murine leukemia cells after 3 day exposure in MTT reduction assay; settings: Mus musculus, L1210, 3 days
[5] = system: L1210; assay: Growth inhibition of L1210/ADM murine leukemia cells after 3 day exposure in MTT assay; settings: Mus musculus, L1210, 3 day
[6] = species on record: Homo sapiens; assay: Activity against internally growing human tumor LXF / ADM tested in subrenal capsule assay; type: functional
Outline: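 Tumors were resected at about 1/3 cm, cut into pieces of about 5 mm³, and retransplanted repeatedly until sensitivity was reduced. The subline was then tested in the subrenal capsule assay, with tumor area of the treated group scored as >50%, 10–50%, or <10% of control.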

[7] = Evaluated for the degree of cross resistance as the ratio of degree of resistance of doxorubicin to degree of resistance of the compound; type: functional
Outline: (§2)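 Colony (stem cell) assay comparing L1210 and L1210/ADM cells under continuous exposure, with the compound mixed into the agar upper layer before plating. Cells were plated at 5×10^2 per plate and incubated 5–7 days at 37 °C. Colonies >60 μm were counted relative to untreated control, and IC50 values were taken from dose–response curves to form the resistance ratios.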

[8] = system: L1210; assay: Percentage ratio of mean survival time of treated animals to untreated controls for L1210 mouse leukemia treated by 3.1 mg / kg dosed intravenously on 1,5,and 9 days; settings: route intravenous
[9] = species on record: Homo sapiens; assay: Activity against internally growing human tumor HT-29 tested in subrenal capsule assay; type: functional
Outline: (§3)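 Human tumors were grown intrarenally in a subrenal capsule assay. Tumor area of the treated group was scored against the control group as follows: >50%, between 10% and 50%, or <10% of control.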

[10] = Evaluated for the degree of resistance as the ratio of IC50 L1210 / ADM to IC50 of L1210; type: functional; outline: as §2
[11] = species on record: Homo sapiens; assay: Activity against internally growing human tumor A-549 tested in subrenal capsule assay; type: functional; outline: as §3
[12] = species on record: Homo sapiens; assay: Activity against internally growing human tumor LXF tested in subrenal capsule assay; type: functional; outline: as §3
[13] = system: HT-29; assay: Growth inhibition of HT 29 cell line by MTT reduction for 7 days of incubation time; settings: Homo sapiens, HT-29, 168 h
[14] = system: A549; assay: cells; settings: Homo sapiens, A549, 168 h

Row | SMILES | IC50 [1] [µg/mL] | IC50 [2] [µg/mL] | IC50 [3] [µg/mL] | IC50 [4] [µg/mL] | IC50 [5] [µg/mL] | T/C [6] [%] | Degree of cross resistance [7] | T/C [8] [%] | T/C [9] [%] | Degree of resistance [10] | T/C [11] [%] | T/C [12] [%] | IC50 [13] [µg/mL] | IC50 [14] [µg/mL]
1 | CC1O[C@@H](O[C@H]2C[C@](O)(CO)Cc3c(O)c4c(c(O)c32)C(=O)c2ccccc2C4=O)C[C@@H](O)[C@@H]1N1CCOCC1 (stereo partly specified) | 0.054 (≈ 0.0972 µM) | 0.13 (≈ 0.234 µM) | 0.21 (≈ 0.378 µM) | 0.15 (≈ 0.27 µM) | – | – | – | – | – | – | – | – | – | –
2 | CC1O[C@@H](O[C@H]2C[C@](O)(CO)Cc3c(O)c4c(c(O)c32)C(=O)c2ccccc2C4=O)C[C@@H](O)[C@@H]1N.Cl (stereo partly specified) | 0.009 | 0.01 | 0.022 | 0.009 | 0.1 | >50 | 24 | 133 | >50 | 11 | >50 | >10 | – | –
3 | CC1O[C@@H](O[C@H]2C[C@](O)(CO)Cc3c(O)c4c(c(O)c32)C(=O)c2ccccc2C4=O)C[C@@H](O)[C@@H]1N=[N+]=[N-] (stereo partly specified) | 0.24 (≈ 0.469 µM) | 0.46 (≈ 0.899 µM) | 0.26 (≈ 0.508 µM) | 0.13 (≈ 0.254 µM) | – | – | – | – | – | – | – | – | – | –
4 | COc1cccc2c1C(=O)c1c(O)c3c(c(O)c1C2=O)C[C@@](O)(C(=O)CO)C[C@@H]3O[C@H]1C[C@H](N)[C@H](O)[C@H](C)O1 [DOXORUBICIN] | 0.05 (≈ 0.092 µM) | 0.06 (≈ 0.11 µM) | 0.04 (≈ 0.0736 µM) | – | 0.9 (≈ 1.66 µM) | >10 | 100 | – | >10 | 45 | >10 | <10 | 0.02 (≈ 0.0368 µM) | 0.02 (≈ 0.0368 µM)
5 | CC1O[C@@H](O[C@H]2C[C@](O)(CO)Cc3c(O)c4c(c(O)c32)C(=O)c2ccccc2C4=O)C[C@@H](O)[C@@H]1NC(=O)C(F)(F)F (stereo partly specified) | 0.011 (≈ 0.0189 µM) | 0.026 (≈ 0.0447 µM) | 0.0064 (≈ 0.011 µM) | 0.015 (≈ 0.0258 µM) | – | – | – | – | – | – | – | – | – | –
